In ChEMBL document CHEMBL2010702, “Design and evaluation of a series of pyrazolopyrimidines as p70S6K inhibitors” (Bioorg Med Chem Lett, 2012):

How the values were obtained:
[1] = Inhibition of p70S6K-mediated S6 phosphorylation in human A549 cells after 3 hrs by chemiluminescence assay; format: cell-based; settings: A549, 3 h
Method in brief: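 A549 cells seeded at 7.5 × 10^3/well in DMEM with 10% FBS and 1% non-essential amino acids, grown 48 h at 37 °C, then exposed 3 h to compound ([…], triplicate, 0.2% DMSO). Fixed in formaldehyde, blocked, probed overnight at 4 °C with anti-phospho-S6 (Ser240/244) or anti-total-S6, then HRP secondary; chemiluminescent ELISA read-out.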

[2] = target: Ribosomal protein S6 kinase beta-1 (Homo sapiens, UniProt P23443, D18H/T412E); assay: Inhibition of human p70S6K D18H and T412E mutant using RRRLSSLRA as substrate after 3 hrs by luciferase-luciferin-coupled chemiluminescence assay
Chain of Ribosomal protein S6 kinase beta-1 (P23443 whole entry D18H/T412E): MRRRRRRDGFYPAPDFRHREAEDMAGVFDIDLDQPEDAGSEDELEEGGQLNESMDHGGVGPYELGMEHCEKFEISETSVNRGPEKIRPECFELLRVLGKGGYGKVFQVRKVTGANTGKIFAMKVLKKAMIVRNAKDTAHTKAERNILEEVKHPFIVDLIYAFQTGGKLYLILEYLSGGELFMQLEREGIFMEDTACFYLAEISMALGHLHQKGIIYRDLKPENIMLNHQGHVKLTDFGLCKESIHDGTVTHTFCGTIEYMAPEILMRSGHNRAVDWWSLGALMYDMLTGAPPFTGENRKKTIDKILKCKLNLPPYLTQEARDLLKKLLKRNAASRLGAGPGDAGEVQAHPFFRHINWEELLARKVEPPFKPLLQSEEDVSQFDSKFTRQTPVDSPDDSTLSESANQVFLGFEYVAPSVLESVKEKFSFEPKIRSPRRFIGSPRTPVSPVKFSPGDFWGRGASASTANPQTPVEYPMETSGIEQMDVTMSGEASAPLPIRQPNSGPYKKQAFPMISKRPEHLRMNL

[3] = Inhibition of PKA
[4] = target: Ribosomal protein S6 kinase alpha-3 (Homo sapiens, UniProt P51812); assay: Inhibition of Rsk2
Chain of Ribosomal protein S6 kinase alpha-3 (P51812 whole entry): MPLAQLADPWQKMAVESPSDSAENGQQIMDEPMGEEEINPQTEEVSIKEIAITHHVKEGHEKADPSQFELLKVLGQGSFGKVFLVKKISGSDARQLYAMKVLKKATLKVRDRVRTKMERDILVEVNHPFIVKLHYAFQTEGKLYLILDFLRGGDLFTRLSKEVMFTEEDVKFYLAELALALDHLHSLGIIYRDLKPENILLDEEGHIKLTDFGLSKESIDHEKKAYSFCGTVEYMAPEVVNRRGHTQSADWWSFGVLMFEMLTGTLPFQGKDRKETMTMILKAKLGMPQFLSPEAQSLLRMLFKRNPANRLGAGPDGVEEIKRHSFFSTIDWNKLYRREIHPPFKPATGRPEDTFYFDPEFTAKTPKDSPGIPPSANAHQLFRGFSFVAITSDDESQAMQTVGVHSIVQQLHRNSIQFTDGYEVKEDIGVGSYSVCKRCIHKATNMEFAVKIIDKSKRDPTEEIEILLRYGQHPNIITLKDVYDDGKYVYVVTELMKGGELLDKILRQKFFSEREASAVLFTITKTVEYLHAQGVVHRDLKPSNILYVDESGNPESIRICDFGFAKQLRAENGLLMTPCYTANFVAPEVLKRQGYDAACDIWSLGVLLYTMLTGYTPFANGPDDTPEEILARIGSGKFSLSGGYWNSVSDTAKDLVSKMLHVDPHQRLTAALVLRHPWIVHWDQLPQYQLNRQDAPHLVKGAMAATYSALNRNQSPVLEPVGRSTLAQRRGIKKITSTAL

[5] = target: RAC-beta serine/threonine-protein kinase (Homo sapiens, UniProt P31751); assay: Inhibition of Akt2
Chain of RAC-beta serine/threonine-protein kinase (P31751 whole entry): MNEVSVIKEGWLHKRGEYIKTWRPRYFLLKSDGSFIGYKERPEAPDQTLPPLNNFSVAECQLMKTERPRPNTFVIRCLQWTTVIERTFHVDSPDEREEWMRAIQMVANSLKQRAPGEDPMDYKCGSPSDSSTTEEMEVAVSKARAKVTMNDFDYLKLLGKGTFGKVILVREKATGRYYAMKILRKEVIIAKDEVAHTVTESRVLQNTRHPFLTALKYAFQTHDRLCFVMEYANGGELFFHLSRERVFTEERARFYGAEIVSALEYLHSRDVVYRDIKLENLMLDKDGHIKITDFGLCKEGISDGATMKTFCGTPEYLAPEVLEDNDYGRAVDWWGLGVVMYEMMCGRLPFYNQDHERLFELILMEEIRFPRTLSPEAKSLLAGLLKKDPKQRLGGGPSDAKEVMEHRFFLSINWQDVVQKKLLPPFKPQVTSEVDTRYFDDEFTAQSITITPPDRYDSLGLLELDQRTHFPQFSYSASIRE

[6] = target: RAC-alpha serine/threonine-protein kinase (Homo sapiens, UniProt P31749); assay: Inhibition of Akt1
Chain of RAC-alpha serine/threonine-protein kinase (P31749 whole entry): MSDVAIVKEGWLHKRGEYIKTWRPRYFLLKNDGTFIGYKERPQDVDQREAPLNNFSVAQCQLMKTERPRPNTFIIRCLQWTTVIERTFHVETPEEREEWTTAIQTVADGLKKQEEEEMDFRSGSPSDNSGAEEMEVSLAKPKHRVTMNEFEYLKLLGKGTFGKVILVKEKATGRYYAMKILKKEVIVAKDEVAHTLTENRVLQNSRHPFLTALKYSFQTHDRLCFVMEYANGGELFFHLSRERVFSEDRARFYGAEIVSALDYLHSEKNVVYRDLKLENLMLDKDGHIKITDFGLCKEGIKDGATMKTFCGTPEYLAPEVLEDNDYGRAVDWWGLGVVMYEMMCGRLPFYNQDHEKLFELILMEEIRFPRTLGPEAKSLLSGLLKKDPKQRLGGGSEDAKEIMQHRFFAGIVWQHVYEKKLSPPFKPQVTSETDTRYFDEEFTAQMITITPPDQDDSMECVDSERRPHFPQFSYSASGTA

[7] = target: Serine/threonine-protein kinase pim-1 (Homo sapiens, UniProt P11309); assay: Inhibition of PIM1
Chain of Serine/threonine-protein kinase pim-1 (P11309 whole entry): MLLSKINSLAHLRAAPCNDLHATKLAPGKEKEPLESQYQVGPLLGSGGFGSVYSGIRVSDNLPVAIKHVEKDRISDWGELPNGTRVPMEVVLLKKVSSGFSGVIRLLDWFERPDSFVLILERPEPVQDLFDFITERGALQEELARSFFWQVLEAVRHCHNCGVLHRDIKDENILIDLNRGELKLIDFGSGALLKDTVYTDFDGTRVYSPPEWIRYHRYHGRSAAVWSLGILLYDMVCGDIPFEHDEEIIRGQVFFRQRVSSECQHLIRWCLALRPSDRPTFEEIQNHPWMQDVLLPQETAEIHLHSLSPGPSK

[8] = Volume of distribution in rat at 2.5 mg/kg, iv and 2.5 mg/kg, po; format: ADME, organism-based; settings: in vivo
PC-3 [9] = assay: Antitumor activity against human PC3 cells xenografted in mouse assessed as tumor growth inhibition at 100 mg/kg, po bid for 14 days; format: functional; settings: PC-3, 336 h, read-out: GI
Method in brief: (§1)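 PC3 prostate carcinoma xenografts in mice; compound given orally at 30, 100 or 300 mg/kg twice daily for 14 days; tumor growth inhibition recorded.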

PC-3 [10] = assay: Antitumor activity against human PC3 cells xenografted in mouse assessed as tumor growth inhibition at 300 mg/kg, po bid for 14 days; format: functional; settings: PC-3, 336 h, read-out: GI; method in brief: as §1
[11] = Oral bioavailability in rat at 2.5 mg/kg; format: ADME, organism-based; settings: in vivo
[12] = Half life in rat at 2.5 mg/kg, iv; format: ADME, organism-based; design: dose 2.5 mg/kg, route intravenous; settings: in vivo
PC-3 [13] = assay: Antitumor activity against human PC3 cells xenografted in mouse assessed as tumor growth inhibition compound administered po bid for 14 days; format: functional, organism-based; method in brief: as §1
Rattus norvegicus [14] = assay: Dose normalized AUC in rat at 2.5 mg/kg, iv; format: ADME, organism-based; design: dose 2.5 mg/kg, route intravenous; settings: in vivo
[15] = Half life in rat at 2.5 mg/kg, po; format: ADME, organism-based; design: dose 2.5 mg/kg, route oral; settings: in vivo
PC-3 [16] = assay: Antitumor activity against human PC3 cells xenografted in mouse assessed as tumor growth inhibition at 30 mg/kg, po bid for 14 days; format: functional; settings: PC-3, 336 h, read-out: GI; method in brief: as §1
[17] = Clearance in rat at 2.5 mg/kg, iv and 2.5 mg/kg, po; format: ADME, organism-based; settings: in vivo
[18] = Cmax in rat at 2.5 mg/kg, iv; format: ADME, organism-based; design: dose 2.5 mg/kg, route intravenous; settings: in vivo
[19] = Cmax in rat at 2.5 mg/kg, po; format: ADME, organism-based; design: dose 2.5 mg/kg, route oral; settings: in vivo
Mus musculus = assay: Inhibition of p70S6K-mediated S6 phosphorylation in human PC3 cells xenografted in mouse at 100 mg/kg, po; format: functional; settings: PC-3
Rattus norvegicus [20] = assay: Dose normalized AUC in rat at 2.5 mg/kg, po; format: ADME, organism-based; design: dose 2.5 mg/kg, route oral; settings: in vivo

| IC50 [1] [nM] | IC50 [2] [nM] | Compound | other results |
| --- | --- | --- | --- |
| 184 | 3 | CCc1n[nH]c2ncnc(N3CCN(c4cc(Cl)cc(NCCN(CC)CC)c4C)CC3)c12 |  |
|  | > 2000 | Cc1nc(N2CCN(c3cc(Cl)ccc3C)CC2)c2cn[nH]c2n1 |  |
|  | 196 | Clc1cccc(N2CCN(c3[nH]cnc4ncnc3-4)CC2)c1 |  |
| 41 | 29 | Cc1ccc(Cl)cc1N1CCN(c2ncnc3[nH]nc(C(F)(F)F)c23)CC1 |  |
| 86 | 7 | Cc1ccc(Cl)cc1N1CCN(c2ncnc3[nH]nc(Br)c23)CC1 |  |
| 207 | 16 | Cc1ccc(Cl)cc1N1CCN(c2ncnc3[nH]nc(C(C)C)c23)CC1 |  |
| 500 | 9 | Cc1ccc(Cl)cc1N1CCN(c2ncnc3[nH]nc(C)c23)CC1 |  |
| 1130 | 13 | Cc1ccc(Cl)cc1N1CCN(c2ncnc3[nH]ncc23)CC1 |  |
|  | 85 | Nc1ncnc(N2CCN(c3cccc(Cl)c3)CC2)c1[N+](=O)[O-] |  |

Second part, the molecule before the results:

| Compound | IC50 [1] [nM] | IC50 [2] [nM] | other results |
| --- | --- | --- | --- |
| CCc1n[nH]c2ncnc(N3CCN(c4cc(Cl)cc(OCCN(C)C)c4C)CC3)c12 | 143 | 6 |  |
| CCCc1n[nH]c2ncnc(N3CCN(c4cc(Cl)ccc4C)CC3)c12 | 275 | 6 |  |
| CCc1n[nH]c2ncnc(N3CCN(c4cc(Cl)cc(NCCN5CCCC5)c4C)CC3)c12 | 80 | 3 |  |
| Clc1cccc(N2CCN(c3ncnc4[nH]ncc34)CC2)c1 |  | 107 |  |
| Cc1c(NCCN(C)C)cc(Cl)cc1N1CCN(c2ncnc3[nH]nc(C(F)(F)F)c23)CC1 | 50 | 4 | IC50 [3]: 6 nM; IC50 [4]: 24 nM; IC50 [5]: 477 nM; IC50 [6]: 74 nM |
| Cc1c(NCCN(C)C)cc(Cl)cc1N1CCN(c2ncnc3[nH]nc(Br)c23)CC1 | 43 | 2 | IC50 [3]: 25 nM; IC50 [4]: 248 nM; IC50 [5]: 311 nM; IC50 [7]: < 500 nM; IC50 [6]: 53 nM |
| CCc1n[nH]c2ncnc(N3CCN(c4cc(Cl)cc(CCCN5CCCC5)c4C)CC3)c12 | 152 | 2 |  |
| Clc1cccc(N2CCN(c3ncnc4[nH]ccc34)CC2)c1 |  | 162 |  |
| CCc1n[nH]c2ncnc(N3CCN(c4cc(Cl)cc(OCCN5CCCC5)c4C)CC3)c12 | 243 | 5 |  |
| Nc1cc(N2CCN(c3cccc(Cl)c3)CC2)ncn1 |  | > 2000 |  |
| CCc1n[nH]c2ncnc(N3CCN(c4cc(Cl)cc(CCCN(CC)CC)c4C)CC3)c12 | 211 | 3 |  |
| Cc1ccc(Cl)cc1N1CCN(c2ncnc(N)c2[N+](=O)[O-])CC1 |  | 3 |  |
| CCc1n[nH]c2ncnc(N3CCN(c4cc(Cl)cc(OCCN(CC)CC)c4C)CC3)c12 | 339 | 11 |  |
| Cc1c(N)ncnc1N1CCN(c2cccc(Cl)c2)CC1 |  | > 2000 |  |
| CCc1n[nH]c2ncnc(N3CCN(c4cc(Cl)cc(NCCN(C)C)c4C)CC3)c12 | 45 | 2 | Vd [8]: 3.7 L/kg; IC50 [3]: 42 nM; inhibition in vivo at 100 mg/kg (PC-3 [9]): 49%; inhibition in vivo at 300 mg/kg (PC-3 [10]): 69%; IC50 [4]: 68 nM; bioavailability [11]: 23%; half-life [12]: 2.9 h; growth inhibition (GI) (PC-3 [13]): Dose-dependent effect; AUC/dose (Rattus norvegicus [14]): 1.72 µM·kg·h/mg; half-life [15]: 3.3 h; inhibition in vivo at 30 mg/kg (PC-3 [16]): 21%; clearance [17]: 17.4 mL/min/kg; IC50 [5]: 3020 nM; Cmax [18]: 1470 nM; Cmax [19]: 150 nM; inhibition in vivo at 100 mg/kg (Mus musculus): > 60%; IC50 [6]: 371 nM; AUC/dose (Rattus norvegicus [20]): 0.45 µM·kg·h/mg |
| CCc1n[nH]c2ncnc(N3CCN(c4cc(Cl)ccc4C)CC3)c12 | 150 | 6 | Vd [8]: 6.3 L/kg; bioavailability [11]: 2%; half-life [12]: 7.1 h; AUC/dose (Rattus norvegicus [14]): 1.74 µM·kg·h/mg; half-life [15]: 1.4 h; clearance [17]: 25.8 mL/min/kg; Cmax [18]: 6290 nM; Cmax [19]: 30 nM; AUC/dose (Rattus norvegicus [20]): 0.02 µM·kg·h/mg |
